Tests used:
[1] = target: Sodium-dependent serotonin transporter (Homo sapiens) (UniProt P31645); assay: Displacement of [3H]-citalopram from human SERT stably expressed in HEK cell membranes at 10 uM incubated for 90 mins under dark condition by scintillation counting analysis relative to control
[2] = target: Sodium-dependent dopamine transporter (Homo sapiens) (UniProt Q01959); assay: Displacement of [3H]-WIN35428 from human DAT expressed in HEK cell membranes at 10 uM incubated for 90 mins under dark condition by scintillation counting analysis relative to control
[3] = target: GABA-A receptor; anion channel (Rattus norvegicus) (UniProt O09028+P15431+P18506+P18508+P19969+P20236+P23574+P23576+P28471+P28473+P30191+P62813+P63079+P63138+Q91ZM7+Q9ES14); assay: Displacement of [3H]-muscimol from rat brain GABAA receptor at 10 uM incubated for 90 mins under dark condition by scintillation counting analysis relative to control
[4] = target: D(4) dopamine receptor (Homo sapiens) (UniProt P21917); assay: Displacement of [3H]-N-methylspiperone from human dopamine D4 receptor stably expressed in HEK cell membranes at 10 uM incubated for 90 mins under dark condition by scintillation counting analysis relative to control
[5] = target: D(2) dopamine receptor (Homo sapiens) (UniProt P14416); assay: Displacement of [3H]-N-methylspiperone from human dopamine D2 receptor at 10 uM incubated for 90 mins under dark condition by scintillation counting analysis relative to control
[6] = target: D(1A) dopamine receptor (Homo sapiens) (UniProt P21728); assay: Displacement of [3H]-SCH23390 from human dopamine D1 receptor transiently expressed in HEKT cell membranes at 10 uM incubated for 90 mins under dark condition by scintillation counting analysis relative to control
[7] = target: 5-hydroxytryptamine receptor 6 (Homo sapiens) (UniProt P50406); assay: Displacement of [3H]-LSD from human 5HT6 stably expressed in HEK cell membranes at 10 uM incubated for 90 mins under dark condition by scintillation counting analysis relative to control
[8] = target: 5-hydroxytryptamine receptor 5A (Homo sapiens) (UniProt P47898); assay: Displacement of [3H]-LSD from human 5HT5A expressed in Flp-In-CHO cell membranes at 10 uM incubated for 90 mins under dark condition by scintillation counting analysis relative to control
[9] = target: 5-hydroxytryptamine receptor 3A (Homo sapiens) (UniProt P46098); assay: Displacement of [3H]-LY278584 from human 5HT3R transiently expressed in HEKT cell membranes at 10 uM incubated for 90 mins under dark condition by scintillation counting analysis relative to control
[10] = target: Alpha-2A adrenergic receptor (Homo sapiens) (UniProt P08913); assay: Displacement of [3H]-rauwolscine from human adrenergic alpha2A receptor transiently expressed in HEKT cell membranes at 10 uM incubated for 90 mins under dark condition by scintillation counting analysis relative to control
[11] = target: 5-hydroxytryptamine receptor 1B (Homo sapiens) (UniProt P28222); assay: Displacement of [3H]-GR125743 from human 5HT1B stably expressed in HEK cell membranes at 10 uM incubated for 90 mins under dark condition by scintillation counting analysis relative to control
[12] = target: T1, Sodium-dependent noradrenaline transporter (Homo sapiens, UniProt P23975); assay: Displacement of [3H]-nisoxetine from human NET stably expressed in HEK cell membranes at 10 uM incubated for 90 mins under dark condition by scintillation counting analysis relative to control
[13] = target: Alpha-2C adrenergic receptor (Homo sapiens) (UniProt P18825); assay: Displacement of [3H]-rauwolscine from human adrenergic alpha2C receptor stably expressed in MDCK cell membranes at 10 uM incubated for 90 mins under dark condition by scintillation counting analysis relative to control
[14] = target: T1, Sodium-dependent noradrenaline transporter; assay: Displacement of [3H]-nisoxetine from human NET stably expressed in HEK cell membranes incubated for 90 mins under dark condition by scintillation counting analysis
Outline: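 Radioligand competition isotherms for human NET; IC50 from non-linear regression, converted to Ki via the Cheng-Prusoff equation; Ki averaged over repeated experiments.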

[15] = Fraction unbound in rat plasma; assay type: ADME, cell-free
Outline: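 Free fraction measured in rat plasma.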

CYP3A4 = CYP3A4 (Homo sapiens, UniProt P08684); assay: Inhibition of CYP3A4 (unknown origin) at 10 uM relative to control; assay type: ADME
Outline: (§1)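 Each CYP isoform inhibition assay run with test compound at 10 µM; reported as percent inhibition.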

CYP2C9 = CYP2C9 (Homo sapiens, UniProt P11712); assay: Inhibition of CYP2C9 (unknown origin) at 10 uM relative to control; assay type: ADME; outline: as §1
CYP1A2 = CYP1A2 (Homo sapiens, UniProt P05177); assay: Inhibition of CYP1A2 (unknown origin) at 10 uM relative to control; assay type: ADME; outline: as §1
[16] = Half life in Sprague-Dawley rat at 20 mg/kg, po; assay type: ADME, organism-based; conditions: in vivo
Outline: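 Male Sprague-Dawley rats (200–250 g, n = 3/group) dosed orally at 20 mg/kg in 10% DMSO:90% HP-β-CD. Retro-orbital blood sampled at 0.25, 0.5, 1, 2, 4, 8 and 24 h post-dose; plasma analysed externally. Noncompartmental analysis: λ from least-squares terminal log-linear slope, t1/2 = 0.693/λ; mean ± SEM.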

[17] = Clearance in Sprague-Dawley rat at 10 mg/kg, iv; assay type: ADME, organism-based; conditions: in vivo
Outline: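 Male Sprague-Dawley rats (200–250 g; n = 3/group) received a single iv dose in 10% DMSO:90% HP-β-CD. Retro-orbital blood was sampled before dosing and at 0.08, 0.25, 0.5, 1, 2, 4, 8 and 24 h. Plasma levels were measured. Parameters came from noncompartmental analysis, reported as mean ± SEM.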

[18] = Volume of distribution at steady state in Sprague-Dawley rat at 10 mg/kg, iv; assay type: ADME, organism-based; conditions: in vivo
Outline: (§2)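 Male Sprague-Dawley rats, 200–250 g, n = 3/group, randomly assigned; dosed 10 mg/kg iv or 20 mg/kg po in 10% DMSO:90% HP-β-CD. Retro-orbital blood sampled predose and 0.08 (iv only), 0.25, 0.5, 1, 2, 4, 8, 24 h. Noncompartmental analysis; Cmax read directly from plasma concentration–time plot; mean ± SEM.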

[19] = Volume of distribution at steady state in Sprague-Dawley rat at 20 mg/kg, po; assay type: ADME, organism-based; conditions: in vivo; outline: as §2
[20] = Cmax in Sprague-Dawley rat at 10 mg/kg, iv; assay type: ADME, organism-based; design: dose 10 mg/kg, route intravenous; conditions: in vivo; outline: as §2
5-HT2A receptor = 5-HT2A receptor (Homo sapiens, UniProt P28223); assay: Positive allosteric modulation of human 5HT2AR expressed in CHO cells assessed as increase in 5-HT induced intracellular calcium release at 1 nM preincubated for 15 mins followed by 5-HT addition and measured at 1 secs interval for 360 secs by calcium 4 dye based FLIPR assay relative to 5-HT; assay type: cell-based; conditions: CHO cells expressing human 5HT2AR
Outline: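 CHO cells stably expressing human 5-HT2AR, serum-starved 3 h, then loaded with Calcium 4 dye plus 2.5 mM probenecid in HBSS (no Ca/Mg, pH 7.4) for 60 min at 37°C and 15 min at room temperature. Test compound added 15 min before 5-HT (10 pM-10 μM). FLIPR fluorescence read every 1 s for 360 s after 5-HT. Emax from 4-parameter fit, normalized to 5-HT maximum.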

T1 sequence (P23975 whole entry): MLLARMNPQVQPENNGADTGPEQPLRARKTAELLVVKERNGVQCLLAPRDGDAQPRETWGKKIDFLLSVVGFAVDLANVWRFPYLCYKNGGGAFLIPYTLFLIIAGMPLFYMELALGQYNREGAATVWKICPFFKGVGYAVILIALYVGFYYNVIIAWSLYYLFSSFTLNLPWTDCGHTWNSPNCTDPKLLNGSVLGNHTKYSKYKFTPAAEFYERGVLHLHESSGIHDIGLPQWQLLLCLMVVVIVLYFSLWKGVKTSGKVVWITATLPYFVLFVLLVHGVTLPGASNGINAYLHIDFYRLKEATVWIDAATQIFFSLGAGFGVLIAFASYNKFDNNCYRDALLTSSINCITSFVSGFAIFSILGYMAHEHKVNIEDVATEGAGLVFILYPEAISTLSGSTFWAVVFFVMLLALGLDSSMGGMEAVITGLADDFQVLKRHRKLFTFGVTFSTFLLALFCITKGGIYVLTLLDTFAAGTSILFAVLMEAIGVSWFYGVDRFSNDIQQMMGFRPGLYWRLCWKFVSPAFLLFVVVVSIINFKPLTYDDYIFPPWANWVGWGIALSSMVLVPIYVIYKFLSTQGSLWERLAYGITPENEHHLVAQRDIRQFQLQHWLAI
Chain of 5-hydroxytryptamine receptor 1B (Homo sapiens) (P28222 whole entry): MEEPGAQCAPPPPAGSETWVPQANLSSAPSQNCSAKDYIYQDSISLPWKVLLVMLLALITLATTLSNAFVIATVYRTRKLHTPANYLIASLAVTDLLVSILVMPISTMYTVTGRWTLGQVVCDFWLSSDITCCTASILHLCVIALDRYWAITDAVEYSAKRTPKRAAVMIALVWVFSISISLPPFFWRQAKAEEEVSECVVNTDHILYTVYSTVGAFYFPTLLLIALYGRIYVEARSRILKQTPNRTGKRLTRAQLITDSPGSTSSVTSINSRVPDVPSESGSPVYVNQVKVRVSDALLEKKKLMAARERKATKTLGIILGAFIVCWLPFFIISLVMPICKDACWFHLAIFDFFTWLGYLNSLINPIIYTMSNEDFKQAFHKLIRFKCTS
Chain of CYP1A2 (P05177 whole entry): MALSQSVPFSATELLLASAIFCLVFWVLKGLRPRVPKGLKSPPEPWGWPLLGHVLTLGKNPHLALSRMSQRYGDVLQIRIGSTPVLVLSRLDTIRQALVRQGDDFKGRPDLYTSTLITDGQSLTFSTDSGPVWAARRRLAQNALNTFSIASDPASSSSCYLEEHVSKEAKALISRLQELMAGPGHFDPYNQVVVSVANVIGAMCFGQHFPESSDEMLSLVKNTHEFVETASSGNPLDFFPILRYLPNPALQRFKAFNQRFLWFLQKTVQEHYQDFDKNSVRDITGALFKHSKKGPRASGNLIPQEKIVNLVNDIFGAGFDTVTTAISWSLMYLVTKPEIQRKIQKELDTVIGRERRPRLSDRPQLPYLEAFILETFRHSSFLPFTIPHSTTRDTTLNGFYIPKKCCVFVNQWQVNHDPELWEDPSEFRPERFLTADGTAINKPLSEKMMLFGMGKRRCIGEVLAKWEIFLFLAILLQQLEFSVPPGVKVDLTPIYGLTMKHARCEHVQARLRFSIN
Chain of Alpha-2A adrenergic receptor (Homo sapiens) (P08913 whole entry): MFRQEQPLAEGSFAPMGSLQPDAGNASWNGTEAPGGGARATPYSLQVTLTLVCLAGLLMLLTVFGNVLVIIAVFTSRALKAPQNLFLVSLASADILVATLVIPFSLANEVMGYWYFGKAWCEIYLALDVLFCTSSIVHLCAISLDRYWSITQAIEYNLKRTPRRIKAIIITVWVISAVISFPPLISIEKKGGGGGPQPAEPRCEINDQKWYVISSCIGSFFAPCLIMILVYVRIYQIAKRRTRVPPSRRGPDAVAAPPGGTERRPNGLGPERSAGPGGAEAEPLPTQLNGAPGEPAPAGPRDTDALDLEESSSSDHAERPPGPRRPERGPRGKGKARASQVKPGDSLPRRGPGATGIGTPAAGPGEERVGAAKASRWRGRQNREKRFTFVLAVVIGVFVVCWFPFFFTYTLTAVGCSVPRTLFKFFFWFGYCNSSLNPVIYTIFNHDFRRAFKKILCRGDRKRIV
Chain of 5-hydroxytryptamine receptor 5A (Homo sapiens) (P47898 whole entry): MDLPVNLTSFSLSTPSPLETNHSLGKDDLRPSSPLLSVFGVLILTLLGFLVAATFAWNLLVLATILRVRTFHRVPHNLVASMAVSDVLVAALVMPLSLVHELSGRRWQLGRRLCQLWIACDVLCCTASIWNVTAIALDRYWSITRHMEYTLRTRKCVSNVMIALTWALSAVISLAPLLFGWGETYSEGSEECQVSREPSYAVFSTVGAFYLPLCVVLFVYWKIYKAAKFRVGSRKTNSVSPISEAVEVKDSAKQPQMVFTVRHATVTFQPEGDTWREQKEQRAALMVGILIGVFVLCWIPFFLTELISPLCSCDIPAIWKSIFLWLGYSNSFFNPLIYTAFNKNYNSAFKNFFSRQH
Chain of Sodium-dependent serotonin transporter (Homo sapiens) (P31645 whole entry, looked up): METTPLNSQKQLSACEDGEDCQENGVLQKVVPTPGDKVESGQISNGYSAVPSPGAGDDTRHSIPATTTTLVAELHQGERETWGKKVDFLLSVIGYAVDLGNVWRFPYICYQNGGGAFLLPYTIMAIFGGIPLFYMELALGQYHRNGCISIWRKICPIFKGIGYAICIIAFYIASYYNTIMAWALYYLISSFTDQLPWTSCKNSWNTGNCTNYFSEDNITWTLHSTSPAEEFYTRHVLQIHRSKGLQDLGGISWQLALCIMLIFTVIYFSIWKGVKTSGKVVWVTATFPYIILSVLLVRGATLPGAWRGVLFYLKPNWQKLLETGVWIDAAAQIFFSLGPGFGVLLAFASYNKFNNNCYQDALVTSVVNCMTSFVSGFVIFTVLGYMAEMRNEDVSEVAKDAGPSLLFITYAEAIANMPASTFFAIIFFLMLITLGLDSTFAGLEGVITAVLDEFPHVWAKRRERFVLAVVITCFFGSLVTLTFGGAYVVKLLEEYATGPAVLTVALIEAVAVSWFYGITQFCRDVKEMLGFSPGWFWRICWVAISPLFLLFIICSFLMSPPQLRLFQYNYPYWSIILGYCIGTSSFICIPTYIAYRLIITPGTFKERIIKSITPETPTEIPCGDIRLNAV
Chain of 5-hydroxytryptamine receptor 6 (Homo sapiens) (P50406 whole entry): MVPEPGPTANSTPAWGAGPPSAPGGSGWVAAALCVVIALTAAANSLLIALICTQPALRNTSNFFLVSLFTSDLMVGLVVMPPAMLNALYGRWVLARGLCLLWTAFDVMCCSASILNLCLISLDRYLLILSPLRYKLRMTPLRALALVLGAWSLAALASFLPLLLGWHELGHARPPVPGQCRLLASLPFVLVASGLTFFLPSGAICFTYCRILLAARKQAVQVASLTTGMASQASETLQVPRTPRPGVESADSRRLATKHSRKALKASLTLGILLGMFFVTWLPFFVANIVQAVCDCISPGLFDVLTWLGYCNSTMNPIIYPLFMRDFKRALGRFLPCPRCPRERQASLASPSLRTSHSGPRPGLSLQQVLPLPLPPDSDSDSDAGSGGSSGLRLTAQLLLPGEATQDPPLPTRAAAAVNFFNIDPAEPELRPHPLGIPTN
Chain of Alpha-2C adrenergic receptor (Homo sapiens) (P18825 whole entry): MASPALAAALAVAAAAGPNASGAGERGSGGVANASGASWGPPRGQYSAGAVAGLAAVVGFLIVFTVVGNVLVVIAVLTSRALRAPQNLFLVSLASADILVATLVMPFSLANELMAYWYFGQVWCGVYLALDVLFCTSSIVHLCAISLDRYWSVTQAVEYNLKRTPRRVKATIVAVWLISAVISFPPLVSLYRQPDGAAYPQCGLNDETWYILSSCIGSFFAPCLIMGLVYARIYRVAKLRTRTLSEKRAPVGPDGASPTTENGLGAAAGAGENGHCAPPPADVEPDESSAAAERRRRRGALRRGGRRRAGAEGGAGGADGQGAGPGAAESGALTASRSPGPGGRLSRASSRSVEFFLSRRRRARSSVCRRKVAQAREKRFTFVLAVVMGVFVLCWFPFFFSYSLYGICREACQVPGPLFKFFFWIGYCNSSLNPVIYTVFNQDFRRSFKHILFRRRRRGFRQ
Chain of Sodium-dependent dopamine transporter (Homo sapiens) (Q01959 whole entry): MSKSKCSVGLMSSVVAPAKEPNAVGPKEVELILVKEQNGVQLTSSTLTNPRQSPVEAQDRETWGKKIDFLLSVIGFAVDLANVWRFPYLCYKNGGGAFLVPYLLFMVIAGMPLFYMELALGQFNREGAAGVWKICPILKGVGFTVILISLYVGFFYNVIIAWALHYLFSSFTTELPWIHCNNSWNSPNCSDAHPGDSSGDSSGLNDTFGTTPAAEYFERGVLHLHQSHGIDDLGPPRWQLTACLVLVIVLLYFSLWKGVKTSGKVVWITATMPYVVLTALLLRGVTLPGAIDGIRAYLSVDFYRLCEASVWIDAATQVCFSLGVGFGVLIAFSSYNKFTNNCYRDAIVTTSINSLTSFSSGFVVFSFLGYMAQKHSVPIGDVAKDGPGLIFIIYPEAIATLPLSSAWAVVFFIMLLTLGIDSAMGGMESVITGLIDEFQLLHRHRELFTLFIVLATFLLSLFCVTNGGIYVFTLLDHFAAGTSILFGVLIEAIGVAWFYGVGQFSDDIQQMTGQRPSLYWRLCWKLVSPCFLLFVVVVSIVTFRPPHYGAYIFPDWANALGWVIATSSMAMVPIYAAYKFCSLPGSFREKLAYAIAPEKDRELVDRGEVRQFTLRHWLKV
Chain of 5-HT2A receptor (P28223 whole entry): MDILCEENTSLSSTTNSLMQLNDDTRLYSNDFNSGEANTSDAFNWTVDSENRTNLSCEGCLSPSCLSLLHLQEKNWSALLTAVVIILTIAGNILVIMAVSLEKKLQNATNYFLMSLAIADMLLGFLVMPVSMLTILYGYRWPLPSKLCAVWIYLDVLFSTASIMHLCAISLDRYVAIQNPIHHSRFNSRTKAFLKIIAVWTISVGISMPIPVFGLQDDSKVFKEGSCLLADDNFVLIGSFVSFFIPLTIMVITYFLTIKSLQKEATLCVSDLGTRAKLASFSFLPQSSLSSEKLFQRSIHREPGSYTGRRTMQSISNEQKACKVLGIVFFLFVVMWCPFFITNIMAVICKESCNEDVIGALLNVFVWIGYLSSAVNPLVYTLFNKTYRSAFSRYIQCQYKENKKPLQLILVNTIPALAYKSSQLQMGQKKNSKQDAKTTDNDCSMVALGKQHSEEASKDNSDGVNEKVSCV

Which inhibition [1] does the source give for O=C(NC[C@H](O)CO)[C@@H]1C[C@H](c2ccccc2)CCN1 (mixture of isomers) here?
Its inhibition is 47.5%.

And the inhibition [2]?
Its inhibition is 40.8%.

What about the inhibition [3] of the same compound?
The inhibition was 7%.

What about the inhibition [4] of the same compound?
The inhibition was -9.3%.

And the inhibition [5]?
The inhibition was 7.5%.

What about the inhibition [6] of the same compound?
The inhibition was 9.7%.

And the inhibition [7]?
Its inhibition is 2.5%.

And the inhibition [8]?
Its inhibition is -4.3%.

What about the inhibition [9] of the same compound?
The inhibition was 22.3%.

And the inhibition [10]?
The inhibition was -7.6%.

And the inhibition [11]?
Its inhibition is 12.3%.

What about the inhibition [12] of the same compound?
Its inhibition is 74.4%.

What about the inhibition [13] of the same compound?
Its inhibition is -1.8%.

What about the Ki [14] of the same compound?
The Ki was 2.5 µM.

And the Fu [15]?
The Fu was 66%.

And the inhibition at 10 µM (CYP3A4)?
The inhibition at 10 µM was 0%.

What about the inhibition at 10 µM (CYP2C9) of the same compound?
The inhibition at 10 µM was 0%.

And the inhibition at 10 µM (CYP1A2)?
The inhibition at 10 µM was 11.8%.

And the t1/2 [16]?
The t1/2 was 4.4 h.

And the CL [17]?
Its CL is 54.7 mL/min/kg.

What about the Vdss [18] of the same compound?
The Vdss was 5.4 L/kg.

What about the Vdss [19] of the same compound?
The Vdss was 70.6 L/kg.

And the Cmax [20]?
The Cmax was 2408.6 ng/mL.

And the Emax at 0.1 h, 0.001 µM (5-HT2A receptor)?
Its Emax at 0.1 h, 0.001 µM is 103%.

From ChEMBL document CHEMBL4622923, “Discovery of 4-Phenylpiperidine-2-Carboxamide Analogues as Serotonin 5-HT2C Receptor-Positive Allosteric Modulators with Enhanced Drug-like Properties” (J Med Chem, 2020)
